System: Japanese patients with advanced solid tumors
Experiment: Phase 1 study: safety, tolerability, DLT and treatment-emergent adverse events
Assay type: in vivo, human
Procedure, shortened: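 Open-label single-arm dose levels of 80 or 105 mg/m2 IV were given on day 1 of 14-day cycles, with at most 6 patients per level. Adverse events were graded by CTCAE v4.03. DLTs were related events in cycle 1 meeting predefined hematologic or nonhematologic criteria. Tolerability required a cycle 1 DLT rate <33%. Primary G-CSF prophylaxis was barred during DLT evaluation; G-CSF was allowed for treatment-emergent neutropenia and as secondary prophylaxis.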

COc1cccc(OCCCN)c1-c1cc(Nc2cnc(C#N)cn2)n[nH]1 [Prexasertib]
TEAE related to study treatment: Lung infection (105 mg/m^2 N = 6, Grade 3 + 4): 0 n (%)
TEAE related to study treatment: Lymphocytopenia (105 mg/m^2 N = 6, Grade 3 + 4): 0 n (%)
TEAE related to study treatment: Nausea (105 mg/m^2 N = 6, Grade 3 + 4): 0 n (%)
TEAE related to study treatment: Neutropenia (105 mg/m^2 N = 6, Grade 3 + 4): 6 (100) n (%)
TEAE related to study treatment: Pyrexia (105 mg/m^2 N = 6, Grade 3 + 4): 0 n (%)
TEAE related to study treatment: Rash (105 mg/m^2 N = 6, Grade 3 + 4): 0 n (%)
TEAE related to study treatment: Rash maculopapular (105 mg/m^2 N = 6, Grade 3 + 4): 0 n (%)
TEAE related to study treatment: SVE (supraventricular extrasystoles) (105 mg/m^2 N = 6, Grade 3 + 4): 0 n (%)
TEAE related to study treatment: Stomatitis (105 mg/m^2 N = 6, Grade 3 + 4): 0 n (%)
TEAE related to study treatment: Thrombocytopenia (105 mg/m^2 N = 6, Grade 3 + 4): 1 (16.7) n (%)
TEAE related to study treatment: Anemia (105 mg/m^2 N = 6, Grade 4): 0 n (%)
TEAE related to study treatment: Any (105 mg/m^2 N = 6, Grade 4): 3 (50.0) n (%)
TEAE related to study treatment: Atrial fibrillation (105 mg/m^2 N = 6, Grade 4): 0 n (%)
TEAE related to study treatment: Constipation (105 mg/m^2 N = 6, Grade 4): 0 n (%)
TEAE related to study treatment: ECG QT prolonged (105 mg/m^2 N = 6, Grade 4): 0 n (%)
TEAE related to study treatment: Fatigue (105 mg/m^2 N = 6, Grade 4): 0 n (%)
TEAE related to study treatment: Febrile neutropenia (105 mg/m^2 N = 6, Grade 4): 0 n (%)
TEAE related to study treatment: Headache (105 mg/m^2 N = 6, Grade 4): 0 n (%)
TEAE related to study treatment: Hypocalcemia (105 mg/m^2 N = 6, Grade 4): 0 n (%)
TEAE related to study treatment: Leukopenia (105 mg/m^2 N = 6, Grade 4): 1 (16.7) n (%)
TEAE related to study treatment: Lung infection (105 mg/m^2 N = 6, Grade 4): 0 n (%)
TEAE related to study treatment: Lymphocytopenia (105 mg/m^2 N = 6, Grade 4): 0 n (%)
TEAE related to study treatment: Nausea (105 mg/m^2 N = 6, Grade 4): 0 n (%)
TEAE related to study treatment: Neutropenia (105 mg/m^2 N = 6, Grade 4): 3 (50.0) n (%)
TEAE related to study treatment: Pyrexia (105 mg/m^2 N = 6, Grade 4): 0 n (%)
TEAE related to study treatment: Rash (105 mg/m^2 N = 6, Grade 4): 0 n (%)
TEAE related to study treatment: Rash maculopapular (105 mg/m^2 N = 6, Grade 4): 0 n (%)
TEAE related to study treatment: SVE (supraventricular extrasystoles) (105 mg/m^2 N = 6, Grade 4): 0 n (%)
TEAE related to study treatment: Stomatitis (105 mg/m^2 N = 6, Grade 4): 0 n (%)
TEAE related to study treatment: Thrombocytopenia (105 mg/m^2 N = 6, Grade 4): 0 n (%)
Patients with at least 1 AE that led to a dose adjustment (105 mg/m^2 group): 3 patients
Patients with at least 1 AE that led to a dose delay (105 mg/m^2 group): 3 patients
Patients with at least 1 AE that led to dose reduction (105 mg/m^2 group (105 to 80 mg/m^2)): 1 patient
TEAE related to study treatment: Anemia (Total N = 12, Any grade): 3 (25.0) n (%)
TEAE related to study treatment: Any (Total N = 12, Any grade): 12 (100) n (%)
TEAE related to study treatment: Atrial fibrillation (Total N = 12, Any grade): 1 (8.3) n (%)
TEAE related to study treatment: Constipation (Total N = 12, Any grade): 3 (25.0) n (%)
TEAE related to study treatment: ECG QT prolonged (Total N = 12, Any grade): 2 (16.7) n (%)
TEAE related to study treatment: Fatigue (Total N = 12, Any grade): 2 (16.7) n (%)
TEAE related to study treatment: Febrile neutropenia (Total N = 12, Any grade): 2 (16.7) n (%)
TEAE related to study treatment: Headache (Total N = 12, Any grade): 1 (8.3) n (%)
TEAE related to study treatment: Hypocalcemia (Total N = 12, Any grade): 1 (8.3) n (%)
TEAE related to study treatment: Leukopenia (Total N = 12, Any grade): 12 (100) n (%)
TEAE related to study treatment: Lung infection (Total N = 12, Any grade): 1 (8.3) n (%)
TEAE related to study treatment: Lymphocytopenia (Total N = 12, Any grade): 2 (16.7) n (%)
TEAE related to study treatment: Nausea (Total N = 12, Any grade): 2 (16.7) n (%)
TEAE related to study treatment: Neutropenia (Total N = 12, Any grade): 11 (91.7) n (%)
TEAE related to study treatment: Pyrexia (Total N = 12, Any grade): 2 (16.7) n (%)
TEAE related to study treatment: Rash (Total N = 12, Any grade): 1 (8.3) n (%)
TEAE related to study treatment: Rash maculopapular (Total N = 12, Any grade): 2 (16.7) n (%)
TEAE related to study treatment: SVE (supraventricular extrasystoles) (Total N = 12, Any grade): 1 (8.3) n (%)
TEAE related to study treatment: Stomatitis (Total N = 12, Any grade): 1 (8.3) n (%)
TEAE related to study treatment: Thrombocytopenia (Total N = 12, Any grade): 8 (66.7) n (%)
TEAE related to study treatment: Anemia (Total N = 12, Grade 3): 1 (8.3) n (%)
TEAE related to study treatment: Any (Total N = 12, Grade 3): 5 (41.7) n (%)
TEAE related to study treatment: Atrial fibrillation (Total N = 12, Grade 3): 0 n (%)
TEAE related to study treatment: Constipation (Total N = 12, Grade 3): 0 n (%)
TEAE related to study treatment: ECG QT prolonged (Total N = 12, Grade 3): 0 n (%)
TEAE related to study treatment: Fatigue (Total N = 12, Grade 3): 0 n (%)
TEAE related to study treatment: Febrile neutropenia (Total N = 12, Grade 3): 1 (8.3) n (%)
TEAE related to study treatment: Headache (Total N = 12, Grade 3): 0 n (%)
TEAE related to study treatment: Hypocalcemia (Total N = 12, Grade 3): 0 n (%)
TEAE related to study treatment: Leukopenia (Total N = 12, Grade 3): 5 (41.7) n (%)
TEAE related to study treatment: Lung infection (Total N = 12, Grade 3): 0 n (%)
TEAE related to study treatment: Lymphocytopenia (Total N = 12, Grade 3): 1 (8.3) n (%)
TEAE related to study treatment: Nausea (Total N = 12, Grade 3): 0 n (%)
TEAE related to study treatment: Neutropenia (Total N = 12, Grade 3): 4 (33.3) n (%)
TEAE related to study treatment: Pyrexia (Total N = 12, Grade 3): 0 n (%)
TEAE related to study treatment: Rash (Total N = 12, Grade 3): 0 n (%)
TEAE related to study treatment: Rash maculopapular (Total N = 12, Grade 3): 0 n (%)
TEAE related to study treatment: SVE (supraventricular extrasystoles) (Total N = 12, Grade 3): 0 n (%)
TEAE related to study treatment: Stomatitis (Total N = 12, Grade 3): 0 n (%)
TEAE related to study treatment: Thrombocytopenia (Total N = 12, Grade 3): 3 (25.0) n (%)
TEAE related to study treatment: Anemia (Total N = 12, Grade 3 + 4): 2 (16.7) n (%)
TEAE related to study treatment: Any (Total N = 12, Grade 3 + 4): 12 (100) n (%)
TEAE related to study treatment: Atrial fibrillation (Total N = 12, Grade 3 + 4): 0 n (%)
TEAE related to study treatment: Constipation (Total N = 12, Grade 3 + 4): 0 n (%)
TEAE related to study treatment: ECG QT prolonged (Total N = 12, Grade 3 + 4): 0 n (%)
TEAE related to study treatment: Fatigue (Total N = 12, Grade 3 + 4): 0 n (%)
TEAE related to study treatment: Febrile neutropenia (Total N = 12, Grade 3 + 4): 2 (16.7) n (%)
TEAE related to study treatment: Headache (Total N = 12, Grade 3 + 4): 0 n (%)
TEAE related to study treatment: Hypocalcemia (Total N = 12, Grade 3 + 4): 0 n (%)
TEAE related to study treatment: Leukopenia (Total N = 12, Grade 3 + 4): 9 (75.0) n (%)
TEAE related to study treatment: Lung infection (Total N = 12, Grade 3 + 4): 0 n (%)
TEAE related to study treatment: Lymphocytopenia (Total N = 12, Grade 3 + 4): 1 (8.3) n (%)
TEAE related to study treatment: Nausea (Total N = 12, Grade 3 + 4): 0 n (%)
TEAE related to study treatment: Neutropenia (Total N = 12, Grade 3 + 4): 10 (83.3) n (%)
TEAE related to study treatment: Pyrexia (Total N = 12, Grade 3 + 4): 0 n (%)
TEAE related to study treatment: Rash (Total N = 12, Grade 3 + 4): 0 n (%)
TEAE related to study treatment: Rash maculopapular (Total N = 12, Grade 3 + 4): 0 n (%)
TEAE related to study treatment: SVE (supraventricular extrasystoles) (Total N = 12, Grade 3 + 4): 0 n (%)
TEAE related to study treatment: Stomatitis (Total N = 12, Grade 3 + 4): 0 n (%)
TEAE related to study treatment: Thrombocytopenia (Total N = 12, Grade 3 + 4): 4 (33.3) n (%)
TEAE related to study treatment: Anemia (Total N = 12, Grade 4): 1 (8.3) n (%)
TEAE related to study treatment: Any (Total N = 12, Grade 4): 7 (58.3) n (%)
TEAE related to study treatment: Atrial fibrillation (Total N = 12, Grade 4): 0 n (%)
TEAE related to study treatment: Constipation (Total N = 12, Grade 4): 0 n (%)
TEAE related to study treatment: ECG QT prolonged (Total N = 12, Grade 4): 0 n (%)
TEAE related to study treatment: Fatigue (Total N = 12, Grade 4): 0 n (%)
TEAE related to study treatment: Febrile neutropenia (Total N = 12, Grade 4): 1 (8.3) n (%)
TEAE related to study treatment: Headache (Total N = 12, Grade 4): 0 n (%)
TEAE related to study treatment: Hypocalcemia (Total N = 12, Grade 4): 0 n (%)
TEAE related to study treatment: Leukopenia (Total N = 12, Grade 4): 4 (33.3) n (%)
TEAE related to study treatment: Lung infection (Total N = 12, Grade 4): 0 n (%)
TEAE related to study treatment: Lymphocytopenia (Total N = 12, Grade 4): 0 n (%)
TEAE related to study treatment: Nausea (Total N = 12, Grade 4): 0 n (%)
TEAE related to study treatment: Neutropenia (Total N = 12, Grade 4): 6 (50.0) n (%)
TEAE related to study treatment: Pyrexia (Total N = 12, Grade 4): 0 n (%)
TEAE related to study treatment: Rash (Total N = 12, Grade 4): 0 n (%)
TEAE related to study treatment: Rash maculopapular (Total N = 12, Grade 4): 0 n (%)
TEAE related to study treatment: SVE (supraventricular extrasystoles) (Total N = 12, Grade 4): 0 n (%)
TEAE related to study treatment: Stomatitis (Total N = 12, Grade 4): 0 n (%)
TEAE related to study treatment: Thrombocytopenia (Total N = 12, Grade 4): 1 (8.3) n (%)
Frequently-reported TEAE: leukopenia (all 12 patients): 100%
Frequently-reported TEAE: neutropenia (all 12 patients): 91.7%
Frequently-reported TEAE: thrombocytopenia (all 12 patients): 66.7%
Nonhematologic grade 3 or 4 treatment-related TEAE (all 12 patients): no reported nonhematologic grade 3 or 4 treatment‐related TEAE
Treatment-related grade 4 TEAE: anemia (all 12 patients (1 instance)): 8.3%
Treatment-related grade 4 TEAE: febrile neutropenia (all 12 patients (1 instance)): 8.3%
Treatment-related grade 4 TEAE: thrombocytopenia (all 12 patients (1 instance)): 8.3%
Treatment-related grade 4 TEAE: leukopenia (all 12 patients (4 patients)): 33.3%
Treatment-related grade 4 TEAE: neutropenia (all 12 patients (6 patients)): 50.0%
AE that led to treatment interruption (all patients): No patients experienced AE that led to treatment interruption
Clinically significant cardiac toxicities or AE related to QT prolongation (all patients): No clinically significant cardiac toxicities or AE related to QT prolongation were observed
Discontinuation of the study due to an AE (all patients): no patients discontinued the study due to an AE
Patient deaths during the study (all patients): No patient deaths were reported
Patients with at least 1 AE that led to a dose adjustment (all patients (8 patients)): 66.7%
Patients with at least 1 AE that led to dose reduction (all patients (Five patients)): 41.7%
Patients with at least 1 AE that led to a dose delay (all patients (Six patients)): 50.0%
Dose reduction due to febrile neutropenia (all patients, 1 patient in each group): 16.7%
Dose delay due to neutropenia (all patients, 2 patients in each group): 33.3%
Neutrophil count nadir in patients with grade 4 drug-related neutropenia (day of cycle): ~8 days
Duration of grade 4 neutrophil decreases (in most cases, transient): < 5 days
Tolerability (DLT frequency in cycle 1 <33%) (recommended dose of 105 mg/m^2, Japanese patients): confirmed

Source: article PMC6247064 (Cancer Science, 2018)
